Measured values: ChEMBL document CHEMBL1138779, “Antitumor agents. 234. Design, synthesis, and biological evaluation of novel 4beta-[(4' '-benzamido)-amino]-4'-o-demethyl-epipodophyllotoxin derivatives” (2004)
Values after ≈ are worked out from the molar mass of the structure shown. Values joined by “and” are separate entries in the source; they are usually repeats but may differ in a detail not shown here. Equal values may be shown once.

How the values were obtained:
CAKI-1 = assay: Dose required for reduction in human renal CAKI-1 cancer cells after 3 days incubation; type: functional; settings: CAKI-1, 72 h, read-out: ED50 (the source's name)
Summary of the method: (§1)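 Cells grown at 37 °C, humidified 5% CO2, in RPMI-1640 with 25 mM HEPES, […], 10% (v/v) FBS and 100 µg/mL kanamycin. Drug exposure for 3 days. ED50 (concentration giving 50% reduction in cell number) interpolated from dose–response data. Triplicate tests, variation no more than 5%; independent ED50 determinations varied no more than 30%.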

U-87 MG = assay: Dose required for reduction in human glioblastoma U-87-MG cancer cells after 3 days incubation; type: functional, U-87MG ATCC; settings: 72 h, read-out: ED50 (the source's name); summary of the method: as §1
HCT-8 = assay: Dose required for reduction in human ileocecal HCT-8 cancer cells after 3 day incubation; type: functional; settings: HCT-8, 72 h, read-out: ED50 (the source's name); summary of the method: as §1
PC-3 = assay: Dose required for reduction in human prostate PC-3 cancer cells after 3 days incubation; type: functional; settings: PC-3, 72 h, read-out: ED50 (the source's name); summary of the method: as §1
KB [1] = assay: Dose required for reduction in vincristine resistant human nasopharyngeal KB-VIN cancer cells after 3 days incubation; type: functional; settings: 72 h, read-out: ED50 (the source's name); summary of the method: as §1
KB [2] = assay: Dose required for reduction in human nasopharyngeal KB-7d cancer cells after 3 days incubation; type: functional; settings: 72 h, read-out: ED50 (the source's name); summary of the method: as §1
1A9 = assay: Dose required to cause reduction in human ovarian 1A9 cancer cells after 3 days incubation; type: functional; settings: 1A9, 72 h, read-out: ED50 (the source's name); summary of the method: as §1
KB [3] = assay: Dose required for reduction in camptothecin resistant human nasopharyngeal KB cancer cells after 3 days incubation; type: functional; settings: 72 h, read-out: ED50 (the source's name); summary of the method: as §1
1A9/ptx-10 = assay: Dose required for reduction in paclitaxel resistant human ovarian 1A9-PTX10 cancer cells after 3 days incubation; type: functional; settings: 1A9/ptx-10, 72 h, read-out: ED50 (the source's name); summary of the method: as §1
KB [4] = assay: Ratio of ED50 for KB-7d cells to that of KB cells; type: functional, Homo sapiens
Summary of the method: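 Relative resistance (fold) taken as ED50 against KB-7d divided by ED50 against KB. Both values come from 3-day drug exposure, with ED50 interpolated from dose–response data as the concentration reducing cell number by 50%.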

A549 = assay: Dose required for reduction in human lung A549 cancer cells after 3 days incubation; type: functional; settings: A549, 72 h, read-out: ED50 (the source's name); summary of the method: as §1
KB [5] = assay: Dose required to cause reduction in human nasopharyngeal KB cancer cells after 3 days incubation; type: functional; settings: 72 h, read-out: ED50 (the source's name); summary of the method: as §1
MCF7 = assay: Dose required for reduction in human breast MCF-7 cancer cells after 3 day incubation; type: functional; settings: MCF7, 72 h, read-out: ED50 (the source's name); summary of the method: as §1
[6] = molecular target: T1, DNA topoisomerase II (Homo sapiens) (UniProt P11388+Q02880); assay: Percentage of protein-linked DNA breaks in KB cells by [3H]thymidine incorporation; type: functional, cell-based; set-up: concentration or dose not given beside the values
Summary of the method: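 KB cells labelled overnight with 0.5 µCi/mL [methyl-3H]thymidine ([…]), chased 2 h, then treated in duplicate with compound at 10 µg/mL for 1 h. Protein-associated DNA breaks measured as potassium–SDS precipitable radioactivity. Values expressed relative to VP-16 control set at 100%.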

KB [7] = assay: Dose required for reduction in etoposide resistant human nasopharyngeal KB-7d cancer cells after 3 days incubation; type: functional; settings: 72 h, read-out: ED50 (the source's name); summary of the method: as §1
[8] = molecular target: T1, DNA topoisomerase II (Homo sapiens); assay: Percentage of protein-linked DNA breaks in KB cells by [3H]thymidine incorporation at 5 ug/mL; type: functional, cell-based
Summary of the method: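 [3H]thymidine-prelabelled KB cells (0.5 µCi/mL, overnight, 2 h chase) treated in duplicate with compound at 5 µg/mL for 1 h. Protein-linked DNA breaks read as potassium–SDS precipitable radioactivity, given as percent of the VP-16 control set at 100%.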

Compound | EC50 (CAKI-1) | EC50 (U-87 MG) | EC50 (HCT-8) | EC50 (PC-3) | EC50 (KB [1]) | EC50 (KB [2]) | EC50 (1A9) | EC50 (KB [3]) | EC50 (1A9/ptx-10) | Relative resistance (KB [4]) | EC50 (A549) | EC50 (KB [5]) | EC50 (MCF7) | Activity [6] | EC50 (KB [7]) | Activity [8]
COC(=O)[C@H](CCSC)NC(=O)c1ccc(N[C@@H]2c3cc4c(cc3[C@@H](c3cc(OC)c(O)c(OC)c3)[C@H]3C(=O)OC[C@@H]32)OCO4)cc1 | > 100 µM | 45.2 µM | 11.4 µM | 82.7 µM | 65.3 µM | 2.4 µg/mL (≈ 3.61 µM) | 0.12 µM | 3.3 µM | 2.1 µM | 3 | 2 µM | 0.8 µg/mL and 1.9 µM | 9.3 µM | 295% | 5.6 µM | –
COc1cc([C@@H]2c3cc4c(cc3[C@@H](Nc3ccc(C(=O)NCCc5ccccc5)cc3)[C@H]3COC(=O)[C@H]23)OCO4)cc(OC)c1O | – | – | – | – | – | 0.5 µg/mL (≈ 0.803 µM) | – | – | – | 14 | – | 0.03 µg/mL | – | – | – | 227%
COc1cc([C@@H]2c3cc4c(cc3[C@@H](Nc3ccc([N+](=O)[O-])cc3)[C@H]3COC(=O)[C@H]23)OCO4)cc(OC)c1O | – | – | – | – | – | 2 µg/mL (≈ 3.84 µM) | – | – | – | 10 | – | 0.2 µg/mL | – | 244% | – | 218%
COc1cc([C@@H]2c3cc4c(cc3[C@@H](Nc3ccc(C(=O)NCC(=O)OCc5ccccc5)cc3)[C@H]3COC(=O)[C@H]23)OCO4)cc(OC)c1O | > 100 µM | 16.9 µM | 3.5 µM | > 100 µM | 38.9 µM | 0.3 µg/mL (≈ 0.45 µM) | 0.12 µM | 1.3 µM | 0.78 µM | 0.6 | 0.61 µM | 0.5 µg/mL and 860 nM | 2.3 µM | 178% | 2.6 µM | –
COc1cc([C@@H]2c3cc4c(cc3[C@@H](Nc3ccc(C(=O)N[C@@H](C)C(=O)OCc5ccccc5)cc3)[C@H]3COC(=O)[C@H]23)OCO4)cc(OC)c1O | > 100 µM | 8 µM | 2.4 µM | 3.8 µM | 10.4 µM | 0.25 µg/mL (≈ 0.367 µM) | 0.05 µM | 1.7 µM | 0.2 µM | 0.5 | 0.7 µM | 0.5 µg/mL and 900 nM | 1.6 µM | 210% | 1.4 µM | –
COc1cc([C@@H]2c3cc4c(cc3[C@@H](NC(=O)[C@H](Cc3ccc(O)cc3)NC(=O)OCc3ccccc3)[C@H]3COC(=O)[C@H]23)OCO4)cc(OC)c1O | > 100 µM | 100 µM | 77.7 µM | 94.8 µM | > 100 µM | – | 0.94 µM | 9 µM | 5 µM | – | 15.9 µM | 3.9 µM | 17.4 µM | – | 11.9 µM | –
COc1cc([C@@H]2c3cc4c(cc3[C@@H](Nc3ccc(C(=O)N[C@H](C)C(=O)OCc5ccccc5)cc3)[C@H]3COC(=O)[C@H]23)OCO4)cc(OC)c1O | > 100 µM | 39.9 µM | 2.2 µM | > 100 µM | 3.7 µM | 0.25 µg/mL (≈ 0.367 µM) | 0.057 µM | 1.9 µM | 1.2 µM | 2.5 | 0.47 µM | 0.1 µg/mL and 1 µM | 2.7 µM | 133% | 0.67 µM | –
COc1cc([C@@H]2c3cc4c(cc3[C@@H](Nc3ccc(C(=O)N[C@@H](Cc5c[nH]c6ccccc56)C(=O)O)cc3)[C@H]3COC(=O)[C@H]23)OCO4)cc(OC)c1O | – | – | – | – | – | 8 µg/mL (≈ 11.3 µM) | – | – | – | 2 | – | 4 µg/mL | – | 7% | – | –
COC(=O)[C@H](Cc1ccc(O)cc1)NC(=O)c1ccc(N[C@@H]2c3cc4c(cc3[C@@H](c3cc(OC)c(O)c(OC)c3)[C@H]3C(=O)OC[C@@H]32)OCO4)cc1 | – | – | – | – | – | 5 µg/mL (≈ 7.18 µM) | – | – | – | 2.6 | – | 1.9 µg/mL | – | 76% | – | –
COC(=O)[C@H](Cc1c[nH]cn1)NC(=O)c1ccc(N[C@@H]2c3cc4c(cc3[C@@H](c3cc(OC)c(O)c(OC)c3)[C@H]3C(=O)OC[C@@H]32)OCO4)cc1 | > 100 µM | > 100 µM | 66 µM | > 100 µM | 11.1 µM | 2.2 µg/mL (≈ 3.28 µM) | 0.69 µM | 17.6 µM | 4 µM | 9.6 | 16.1 µM | 0.23 µg/mL and 7.6 µM | 29.8 µM | 122% | 14.7 µM | –
COC(=O)[C@H](Cc1ccc(O)c(O)c1)NC(=O)c1ccc(N[C@@H]2c3cc4c(cc3[C@@H](c3cc(OC)c(O)c(OC)c3)[C@H]3C(=O)OC[C@@H]32)OCO4)cc1 | – | – | – | – | – | 5.5 µg/mL (≈ 7.72 µM) | – | – | – | 5.5 | – | 1 µg/mL | – | 33% | – | –
COC(=O)[C@H](Cc1c[nH]c2ccccc12)NC(=O)c1ccc(N[C@@H]2c3cc4c(cc3[C@@H](c3cc(OC)c(O)c(OC)c3)[C@H]3C(=O)OC[C@@H]32)OCO4)cc1 | – | – | – | – | – | 2.5 µg/mL (≈ 3.47 µM) | – | – | – | 5 | – | 0.5 µg/mL | – | 58% | – | –
COC(=O)[C@@H](Cc1c[nH]c2ccccc12)NC(=O)c1ccc(N[C@@H]2c3cc4c(cc3[C@@H](c3cc(OC)c(O)c(OC)c3)[C@H]3C(=O)OC[C@@H]32)OCO4)cc1 | > 100 µM | 94.3 µM | 3.4 µM | > 100 µM | 54.9 µM | 0.4 µg/mL (≈ 0.556 µM) | 0.02 µM | 0.28 µM | 0.35 µM | 6.2 | 0.63 µM | 0.06 µg/mL and 440 nM | 3.6 µM | 121% | 3.5 µM | –
COC(=O)[C@H](Cc1ccccc1)NC(=O)c1ccc(N[C@@H]2c3cc4c(cc3[C@@H](c3cc(OC)c(O)c(OC)c3)[C@H]3C(=O)OC[C@@H]32)OCO4)cc1 | > 100 µM | 87.1 µM | 3.8 µM | > 100 µM | 4.2 µM | 1 µg/mL (≈ 1.47 µM) | 0.36 µM | 3.7 µM | 1.7 µM | 1.8 | 1.2 µM | 0.55 µg/mL and 1.4 µM | 9.6 µM | 226% | 1.7 µM | –
